Measured values published in publication PMC4651729 (ACS chemical neuroscience, 2015).
Entries after “also recorded” stand apart in the source; their conditions may differ.

Columns and labels:
mouse MOR-1 = mouse MOR-1 (Mus musculus, UniProt P42866); test: [125I]BNtxA competition binding, CHO cell membranes, MOR-1
Method in brief: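 Mouse MOR-1 clone stably expressed in CHO cells; membranes incubated 90 min at 25 °C in 50 mM potassium phosphate buffer, pH 7.4, with 5 mM MgSO4, no blockers. Filtration through glass-fibre filters, three washes with ice-cold 50 mM Tris-HCl, pH 7.4. Nonspecific binding with 8 μM levallorphan, subtracted from total. Ki by nonlinear regression. Protein measured by Lowry method.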

mouse KOR-1 = mouse KOR-1 (Mus musculus, UniProt P33534); test: [125I]BNtxA competition binding, CHO cell membranes, KOR-1
Method in brief: (§1)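 Membranes from CHO cells stably expressing the murine receptor clone, with no blockers, were incubated for 90 min at 25 °C in 50 mM potassium phosphate buffer (pH 7.4) with 5 mM MgSO4. Samples were then filtered on glass-fiber filters and washed with ice-cold 50 mM Tris-HCl (pH 7.4). Nonspecific binding was set with levallorphan 8 μM. Ki came from nonlinear regression. The 6TM/E11 comparison used mouse whole-brain membranes with CTAP, U50,488H and DPDPE, each at 200 nM.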

mouse DOR-1 = mouse DOR-1 (Mus musculus, UniProt P32300); test: [125I]BNtxA competition binding, CHO cell membranes, DOR-1
Method in brief: as §1

6TM/E11 = 6TM/E11 (Mus musculus, UniProt P42866); type: binding
Method in brief: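 Membrane homogenates of whole brain from wild-type mice. Blockers at 200 nM: CTAP for MOR-1, U50,488H for KOR-1 and DPDPE for DOR-1.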

CD1 mice = test: radiant heat tail flick analgesia; type: in vivo, mouse; settings: for fold higher analgesic potency than morphine: tail flick, systemic (sc)
KOR-1 = KOR-1 (Mus musculus, UniProt P33534); test: [35S]GTPγS binding assay, KOR-1; type: biochemical
mice = test: conditioned place preference/aversion; type: in vivo, mouse; settings: 2 days; for effect of pretreatment on cocaine-conditioned place preference: 16 1 mg/kg sc 10 min prior to cocaine 10 mg/kg sc; for place conditioning response to drug alone: 16 1 mg/kg sc, morphine 10 mg/kg ip, U50,488 30 mg/kg ip, cocaine 10 mg/kg sc
MOR-1 = MOR-1 (Mus musculus, UniProt P42866)
DOR-1 = DOR-1 (Mus musculus, UniProt P32300)
[1] = tested on: C57BL/6J, MOR-1 KO or KOR-1 KO mice; settings: C57BL/6J mice, sc
[2] = doses 30 times the antinociceptive ED50

SMILES: O=C(N[C@@H]1C=C[C@H]2[C@H]3Cc4ccc(O)c5c4[C@@]2(CCN3CC2CC2)[C@H]1O5)c1cccc(I)c1 [Compound 16, 17-Cyclopropylmethyl-3-hydroxy-4,5α-epoxy-7,8-en-6-β-[(3′-iodo)benzamido]-morphinan]
- fold higher MOR-1 affinity than corresponding 14-OH-epoxymorphinan analog (mouse MOR-1; 6 vs 19, 16 vs 1, 17 vs 20): 5 fold
- selectivity for MOR-1 over 6TM/E11 sites (mouse MOR-1; ratio of Ki): 22 fold
- Ki (mouse MOR-1; read-out: Ki MOR-1, [125I]BNtxA 0.1 nM, CHO membranes, mouse MOR-1): 0.021 ± 0.0034 nM
- fold higher KOR-1 affinity than corresponding 14-OH-epoxymorphinan analog (mouse KOR-1; 6 vs 19, 16 vs 1, 17 vs 20): 4.7 fold
- selectivity for KOR-1 over 6TM/E11 sites (mouse KOR-1; ratio of Ki): 73 fold
- Ki (mouse KOR-1; read-out: Ki KOR-1, [125I]BNtxA 0.1 nM, CHO membranes, mouse KOR-1): 0.0064 ± 0.002 nM
- fold higher DOR-1 affinity than corresponding 14-OH-epoxymorphinan analog (mouse DOR-1; 6 vs 19, 16 vs 1, 17 vs 20): 3 fold
- selectivity for DOR-1 over 6TM/E11 sites (mouse DOR-1; ratio of Ki): 6 fold
- Ki (mouse DOR-1; read-out: Ki DOR-1, [125I]BNtxA 0.1 nM, CHO membranes, mouse DOR-1): 0.08 ± 0.019 nM
- fold lower 6TM/E11 affinity than 1 (6TM/E11; compared with 1): 3 fold
- Ki (6TM/E11; read-out: Ki 6TM/E11, [125I]BNtxA 0.1 nM, mouse brain, CTAP, DPDPE, U50,488 blockers at 200 nM): 0.47 ± 0.009 nM
- antinociception after pretreatment with NOP antagonist J-113,397 (CD1 mice; CD1 mice, 16 0.5 mg/kg sc, J-113,397 30 mg/kg sc 15 min before, listed as 16 (MP1104)): No change in the antinociceptive efiect; also recorded: insensitive
- antinociception after pretreatment with DOR-1 antagonist NTI (CD1 mice; CD1 mice, 16 0.5 mg/kg sc, NTI 20 mg/kg sc 15 min before, listed as 16 (MP1104)): attenuated the antinociceptive effects; also recorded: partially antagonized
- antinociception after pretreatment with both norBNI and NTI (CD1 mice; CD1 mice, 16 0.5 mg/kg sc, listed as 16 (MP1104)): fully prevented antinociception; also recorded: eliminated the antinociceptive response
- antinociception after pretreatment with KOR-1 antagonist norBNI (CD1 mice; CD1 mice, 16 0.5 mg/kg sc, norBNI 10 mg/kg sc 24 h before, listed as 16 (MP1104)): attenuated the antinociceptive effects; also recorded: partially antagonized
- antinociception after pretreatment with MOR-1 antagonist β-FNA (CD1 mice; CD1 mice, 16 0.5 mg/kg sc, β-FNA 40 mg/kg sc 24 h before, listed as 16 (MP1104)): did not alter anti-nociception; also recorded: insensitive
- tail flick analgesia (CI), ED50 (CD1 mice; sc, 30 min after dosing, mice, 95% CI or ± SEM): 0.33 ± 0.09 mg/kg
- fold higher analgesic potency than morphine (CD1 mice; listed as 16 (MP1104)): 15 fold
- fold higher analgesic potency than morphine (CD1 mice; listed as MP1104): approximately 15 fold
- agonist efficacy at KOR-1 (in words) (KOR-1; [35S]GTPγS): full agonist eficacy
- EC50 (KOR-1; read-out: EC50 KOR-1, [35S]GTPγS stimulation): 0.027 ± 0.002 nM
- Emax (% stimulation) KOR-1 (KOR-1; relative to U50,488H at 100 nM): 104 ± 2.3 % stimulation
- effect of pretreatment on cocaine-conditioned place preference (mice; listed as 16 (MP1104)): prevented significant place preference produced by cocaine; also recorded: prevented cocaine-conditioned place preference; also recorded: abolished cocaine preference; also recorded: effectively blocked cocaine-conditioned place preference
- effect of pretreatment on cocaine-conditioned place preference (mice; listed as MP1104): prevented the reward behavior associated with cocaine
- place conditioning response to drug alone (mice; listed as 16 (MP1104)): neither conditioned place preference nor aversion; also recorded: did not produce conditioned place preference or aversion; also recorded: produced neither preference nor aversion; also recorded: lacks rewarding and dysphoric properties
- place conditioning response to drug alone (mice; listed as MP1104): did not cause place aversion or preference
- agonist efficacy at MOR-1 (in words) (MOR-1; [35S]GTPγS, listed as 16 (MP1104)): full agonist eficacy; also recorded: full agonism
- EC50 (MOR-1; read-out: EC50 MOR-1, [35S]GTPγS stimulation): 0.21 ± 0.03 nM
- Emax (% stimulation) MOR-1 (MOR-1; relative to DAMGO at 100 nM): 103 ± 2.5 % stimulation
- agonist efficacy at DOR-1 (in words) (DOR-1; [35S]GTPγS): full agonist eficacy
- EC50 (DOR-1; read-out: EC50 DOR-1, [35S]GTPγS stimulation): 0.41 ± 0.11 nM
- Emax (% stimulation) DOR-1 (DOR-1; relative to DPDPE at 100 nM): 88 ± 0.38 % stimulation
- antinociception ED50 (95% confidence interval) [1]: 0.22 (0.17–0.29) mg/kg
- seizures [2]: not observed to produce seizures
